How the values were obtained:
DU-145 = assay: Cytotoxicity against human DU145 cells after 48 hrs by SRB assay; format: functional; conditions: DU-145, 48 h
NCI/ADR-RES = assay: Growth inhibition of human NCI/ADR-RES cells assessed as cell growth at 10^-7 M incubated for 48 hrs by sulforhodamine B assay relative to control; format: functional; conditions: read-out: Activity
EKVX = assay: Growth inhibition of human EKVX cells assessed as cell growth at 10^-8 M incubated for 48 hrs by sulforhodamine B assay relative to control; format: functional; conditions: read-out: Activity
U-251 [1] = assay: Growth inhibition of human U251 cells assessed as cell growth at 10^-6 M incubated for 48 hrs by sulforhodamine B assay relative to control; format: functional; conditions: U-251, 48 h, read-out: Activity
UACC-62 [2] = assay: Growth inhibition of human UACC62 cells assessed as cell growth at 10^-8 M incubated for 48 hrs by sulforhodamine B assay relative to control; format: functional; conditions: UACC-62, 48 h, read-out: Activity
HOP-62 [3] = assay: Growth inhibition of human HOP62 cells assessed as cell growth at 10^-6 M incubated for 48 hrs by sulforhodamine B assay relative to control; format: functional; conditions: HOP-62, 48 h, read-out: Activity
SK-MEL-5 = assay: Growth inhibition of human SK-MEL-5 cells assessed as cell growth at 10^-8 M incubated for 48 hrs by sulforhodamine B assay relative to control; format: functional; conditions: SK-MEL-5, 48 h, read-out: Activity
M14 = assay: Growth inhibition of human M14 cells assessed as cell growth at 10^-6 M incubated for 48 hrs by sulforhodamine B assay relative to control; format: functional; conditions: M14, 48 h, read-out: Activity
HCC 2998 = assay: Cytotoxicity against human HCC2998 cells after 48 hrs by SRB assay; format: functional; conditions: HCC 2998, 48 h
BT-549 = assay: Growth inhibition of human BT549 cells assessed as cell growth at 10^-6 M incubated for 48 hrs by sulforhodamine B assay relative to control; format: functional; conditions: BT-549, 48 h, read-out: Activity
HL-60(TB) = assay: Growth inhibition of human HL-60(TB) cells assessed as cell growth at 10^-8 M incubated for 48 hrs by sulforhodamine B assay relative to control; format: functional; conditions: HL-60, 48 h, read-out: Activity
UACC-62 [4] = assay: Growth inhibition of human UACC62 cells assessed as cell growth at 10^-7 M incubated for 48 hrs by sulforhodamine B assay relative to control; format: functional; conditions: UACC-62, 48 h, read-out: Activity
SK-MEL-28 [5] = assay: Growth inhibition of human SK-MEL-28 cells assessed as cell growth at 10^-8 M incubated for 48 hrs by sulforhodamine B assay relative to control; format: functional; conditions: SK-MEL-28, 48 h, read-out: Activity
HOP-62 [6] = assay: Cytotoxicity against human HOP62 cells after 48 hrs by SRB assay; format: functional; conditions: HOP-62, 48 h; for CC50: read-out: pLC50 (the source's name) (converted)
U-251 [7] = assay: Growth inhibition of human U251 cells assessed as cell growth at 10^-8 M incubated for 48 hrs by sulforhodamine B assay relative to control; format: functional; conditions: U-251, 48 h, read-out: Activity
MOLT-4 = assay: Growth inhibition of human MOLT4 cells assessed as cell growth at 10^-5 M incubated for 48 hrs by sulforhodamine B assay relative to control; format: functional; conditions: MOLT-4, 48 h, read-out: Activity
CCRF-CEM = assay: Antiproliferative activity against human CEM cells after 72 hrs by Coulter counter method; format: functional, cell-based
In short: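 Cell count assay in 96-well microtiter plates; (5–7.5) × 10⁴ tumor cells per well plus test compound. Cells proliferated at 37 °C in humidified CO₂-controlled atmosphere, 48 h for murine leukemia L1210, 72 h for human lymphocytic CEM and cervix carcinoma HeLa. Counted by Coulter counter; IC₅₀ is the concentration that inhibits proliferation by 50%.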

SF-268 = assay: Growth inhibition of human SF268 cells assessed as cell growth at 10^-8 M incubated for 48 hrs by sulforhodamine B assay relative to control; format: functional; conditions: SF-268, 48 h, read-out: Activity
NCI-H322M = assay: Cytotoxicity against human NCI-H322M cells after 48 hrs by SRB assay; format: functional
K562 [8] = assay: Growth inhibition of human K562 cells assessed as cell growth at 10^-8 M incubated for 48 hrs by sulforhodamine B assay relative to control; format: functional; conditions: K562, 48 h, read-out: Activity
PC-3 = assay: Growth inhibition of human PC3 cells assessed as cell growth at 10^-6 M incubated for 48 hrs by sulforhodamine B assay relative to control; format: functional; conditions: PC-3, 48 h, read-out: Activity
SF-295 = assay: Growth inhibition of human SF295 cells assessed as cell growth at 10^-6 M incubated for 48 hrs by sulforhodamine B assay relative to control; format: functional; conditions: SF-295, 48 h, read-out: Activity
SK-MEL-28 [9] = assay: Cytotoxicity against human SK-MEL-28 cells after 48 hrs by SRB assay; format: functional; conditions: SK-MEL-28, 48 h; for CC50: read-out: pLC50 (the source's name) (converted)
TK-10 [10] = assay: Growth inhibition of human TK10 cells assessed as cell growth at 10^-7 M incubated for 48 hrs by sulforhodamine B assay relative to control; format: functional; conditions: TK-10, 48 h, read-out: Activity
NCI-H460 = assay: Growth inhibition of human NCI-H460 cells assessed as cell growth at 10^-7 M incubated for 48 hrs by sulforhodamine B assay relative to control; format: functional; conditions: NCI-H460, 48 h, read-out: Activity
Malme-3M = assay: Cytotoxicity against human MALME-3M cells after 48 hrs by SRB assay; format: functional
OVCAR-8 = assay: Growth inhibition of human OVCAR8 cells assessed as cell growth at 10^-7 M incubated for 48 hrs by sulforhodamine B assay relative to control; format: functional; conditions: OVCAR-8, 48 h, read-out: Activity
TK-10 [11] = assay: Growth inhibition of human TK10 cells assessed as cell growth at 10^-4 M incubated for 48 hrs by sulforhodamine B assay relative to control; format: functional; conditions: TK-10, 48 h, read-out: Activity
K562 [12] = assay: Growth inhibition of human K562 cells assessed as cell growth at 10^-7 M incubated for 48 hrs by sulforhodamine B assay relative to control; format: functional; conditions: K562, 48 h, read-out: Activity
TK-10 [13] = assay: Cytotoxicity against human TK10 cells after 48 hrs by SRB assay; format: functional; conditions: TK-10, 48 h
A549 = assay: Growth inhibition of human A549/ATCC cells assessed as cell growth at 10^-4 M incubated for 48 hrs by sulforhodamine B assay relative to control; format: functional; conditions: A549, 48 h, read-out: Activity
[14] = read-out: LC50 (the source's name)
[15] = read-out: pLC50 (the source's name) (converted)

## C#C[C@@]1(O)[C@@H](CO)O[C@@H](n2cc(F)c3c(N)ncnc32)[C@@H]1O
DU-145; [14]
  CC50: > 100000 nM
DU-145; read-out: TGI
  TGI: 13400 nM
DU-145; read-out: pGI50 (converted)
  GI50: 355 nM
DU-145; read-out: pTGI (converted)
  TGI: 13500 nM
NCI/ADR-RES
  growth at 0.1 µM: 76%
EKVX
  growth at 0.01 µM: 94%
U-251 [1]
  growth at 1 µM: 38%
UACC-62 [2]
  growth at 0.01 µM: 94%
HOP-62 [3]
  growth at 1 µM: 33%
SK-MEL-5
  growth at 0.01 µM: 92%
M14
  growth at 1 µM: 29%
HCC 2998; read-out: TGI
  TGI: 2820 nM
HCC 2998; read-out: pGI50 (converted)
  GI50: 603 nM
HCC 2998; [15]
  CC50: 15800 nM
HCC 2998; read-out: pTGI (converted)
  TGI: 2820 nM
BT-549
  growth at 1 µM: 45%
HL-60(TB)
  growth at 0.01 µM: 93%
UACC-62 [4]
  growth at 0.1 µM: 91%
SK-MEL-28 [5]
  growth at 0.01 µM: 102%
HOP-62 [6]; read-out: TGI
  TGI: 7790 nM
HOP-62 [6]; read-out: pGI50 (converted)
  GI50: 575 nM
HOP-62 [6]
  CC50: > 100000 nM
HOP-62 [6]; read-out: pTGI (converted)
  TGI: 7760 nM
U-251 [7]
  growth at 0.01 µM: 97%
MOLT-4
  growth at 10 µM: 2%
CCRF-CEM
  IC50: 160 nM
SF-268
  growth at 0.01 µM: 100%
NCI-H322M; [14]
  CC50: > 100000 nM
NCI-H322M; read-out: TGI
  TGI: 4480 nM
NCI-H322M; read-out: pGI50 (converted)
  GI50: 501 nM
NCI-H322M; read-out: pTGI (converted)
  TGI: 4470 nM
K562 [8]
  growth at 0.01 µM: 100%
PC-3
  growth at 1 µM: 11%
SF-295
  growth at 1 µM: 40%
SK-MEL-28 [9]; read-out: TGI
  TGI: > 100000 nM
SK-MEL-28 [9]; read-out: pGI50 (converted)
  GI50: 4270 nM
SK-MEL-28 [9]
  CC50: > 100000 nM
SK-MEL-28 [9]; read-out: pTGI (converted)
  TGI: > 100000 nM
TK-10 [10]
  growth at 0.1 µM: 102%
NCI-H460
  growth at 0.1 µM: 76%
Malme-3M; read-out: TGI
  TGI: 1810 nM
Malme-3M; read-out: pGI50 (converted)
  GI50: 363 nM
Malme-3M; [15]
  CC50: > 100000 nM
Malme-3M; read-out: pTGI (converted)
  TGI: 1820 nM
OVCAR-8
  growth at 0.1 µM: 74%
TK-10 [11]
  growth at 100 µM: -24%
K562 [12]
  growth at 0.1 µM: 78%
TK-10 [13]; [14]
  CC50: > 100000 nM
TK-10 [13]; read-out: TGI
  TGI: 6560 nM
TK-10 [13]; read-out: pGI50 (converted)
  GI50: 741 nM
TK-10 [13]; read-out: pTGI (converted)
  TGI: 6610 nM

## C#C[C@@]1(O)[C@@H](CO)O[C@@H](n2cc(Cl)c3c(N)ncnc32)[C@@H]1O
DU-145; read-out: GI50
  GI50: 109 to 159 nM
DU-145; read-out: TGI
  TGI: 27000 to 100000 nM
DU-145; [15]
  CC50: > 100000 nM
NCI/ADR-RES
  growth at 0.1 µM: 37 to 40%
EKVX
  growth at 0.01 µM: 83 to 89%
UACC-62 [2]
  growth at 0.01 µM: 94 to 97%
HOP-62 [3]
  growth at 1 µM: 2 to 10%
SK-MEL-5
  growth at 0.01 µM: 90 to 97%
HCC 2998; read-out: GI50
  GI50: 182 to 191 nM
HCC 2998; [14]
  CC50: > 100000 nM
HCC 2998; read-out: TGI
  TGI: 501 to 565 nM
HL-60(TB)
  growth at 0.01 µM: 83 to 85%
UACC-62 [4]
  growth at 0.1 µM: 75 to 81%
SK-MEL-28 [5]
  growth at 0.01 µM: 94%
HOP-62 [6]; read-out: GI50
  GI50: 216 to 299 nM
HOP-62 [6]; read-out: TGI
  TGI: 1160 to 3350 nM
HOP-62 [6]
  CC50: > 100000 nM
U-251 [7]
  growth at 0.01 µM: 47 to 66%
MOLT-4
  growth at 10 µM: 2%
A549
  growth at 100 µM: 8 to 12%
CCRF-CEM
  IC50: 12 nM
SF-268
  growth at 0.01 µM: 82 to 88%
NCI-H322M; read-out: GI50
  GI50: 206 to 334 nM
NCI-H322M; read-out: TGI
  TGI: 2120 to 4630 nM
NCI-H322M; [15]
  CC50: > 100000 nM
K562 [8]
  growth at 0.01 µM: 93 to 97%
PC-3
  growth at 1 µM: 9 to 11%
SF-295
  growth at 1 µM: 13 to 20%
SK-MEL-28 [9]; read-out: GI50
  GI50: 469 to 706 nM
SK-MEL-28 [9]; read-out: TGI
  TGI: 57100 to 89400 nM
SK-MEL-28 [9]
  CC50: > 100000 nM
TK-10 [10]
  growth at 0.1 µM: 100 to 101%
NCI-H460
  growth at 0.1 µM: 13 to 27%
Malme-3M; read-out: GI50
  GI50: 223 to 262 nM
Malme-3M; [14]
  CC50: > 100000 nM
Malme-3M; read-out: TGI
  TGI: 858 to 11800 nM
OVCAR-8
  growth at 0.1 µM: 35 to 39%
K562 [12]
  growth at 0.1 µM: 45 to 55%
TK-10 [13]; read-out: GI50
  GI50: 302 to 334 nM
TK-10 [13]; read-out: TGI
  TGI: 891 to 1720 nM
TK-10 [13]; [15]
  CC50: > 100000 nM

From ChEMBL document CHEMBL4270599, “Synthesis of a 3'-C-ethynyl-β-d-ribofuranose purine nucleoside library: Discovery of C7-deazapurine analogs as potent antiproliferative nucleosides” (Eur J Med Chem, 2018)
